Converted amounts (≈) assume the structure as drawn.
Tests used:
Format in all cases: functional
Streptococcus pneumoniae [1] = assay: Antimicrobial activity against drug-resistant Streptococcus pneumoniae isolate 24 after 50 passages with moxifloxacin measured after 10 antibiotic-free subculture by multi-step resistance selection technique
How it was run: (§1)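 Mutants selected by daily broth passage in subinhibitory drug in cation-adjusted Mueller-Hinton broth with 5% lysed horse blood. Stability was tested by 10 daily passages on blood agar without antibiotic, then macrodilution MIC.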

Streptococcus pneumoniae [2] = assay: Antimicrobial activity against drug-resistant Streptococcus pneumoniae isolate 1076 after 14 passages with Telithromycin measured after 10 antibiotic-free subculture by multi-step resistance selection technique; how it was run: as §1
Streptococcus pneumoniae [3] = assay: Antimicrobial activity against drug-resistant Streptococcus pneumoniae isolate 3009 after 25 passages with clarithromycin measured after 10 antibiotic-free subculture by multi-step resistance selection technique
Streptococcus pneumoniae [4] = assay: Antimicrobial activity against drug-resistant Streptococcus pneumoniae isolate 1635 after 14 passages with azithromycin measured after 10 antibiotic-free subculture by multi-step resistance selection technique; how it was run: as §1
Streptococcus pneumoniae [5] = assay: Antimicrobial activity against drug-resistant Streptococcus pneumoniae isolate 3009 after 18 passages with levofloxacin measured after 10 antibiotic-free subculture by multi-step resistance selection technique; how it was run: as §1
Streptococcus pneumoniae [6] = assay: Antimicrobial activity against drug-resistant Streptococcus pneumoniae isolate 3243 by NCCLS M7-A7 method
Streptococcus pneumoniae [7] = assay: Antimicrobial activity against drug-resistant Streptococcus pneumoniae isolate 37 after 14 passages with Telithromycin measured after 10 antibiotic-free subculture by multi-step resistance selection technique
Streptococcus pneumoniae [8] = assay: Antimicrobial activity against drug-resistant Streptococcus pneumoniae isolate 2527 by NCCLS M7-A7 method
Streptococcus pneumoniae [9] = assay: Antimicrobial activity against drug-resistant Streptococcus pneumoniae isolate 2527 after 14 passages with gemifloxacin measured after 10 antibiotic-free subculture by multi-step resistance selection technique; how it was run: as §1
Streptococcus pneumoniae [10] = assay: Antimicrobial activity against drug-resistant Streptococcus pneumoniae isolate 3676 after 44 passages by multi-step resistance selection technique
How it was run: (§2)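 Daily serial passage in broth at subinhibitory drug levels: 1 ml cation-adjusted Mueller-Hinton broth with 5% lysed horse blood; fresh broth for tigecycline. Each day 10 μl inoculum taken from the tube one to two dilutions below MIC matching growth-control turbidity, used to set next MIC. Continued until ≥8-fold MIC rise, minimum 14, maximum 50 passages; MIC read by macrodilution.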

Streptococcus pneumoniae [11] = assay: Antimicrobial activity against drug-resistant Streptococcus pneumoniae isolate 3676 after 44 passages with clarithromycin measured after 10 antibiotic-free subculture by multi-step resistance selection technique
Streptococcus pneumoniae [12] = assay: Antimicrobial activity against drug-resistant Streptococcus pneumoniae isolate 1076 after 35 passages with moxifloxacin measured after 10 antibiotic-free subculture by multi-step resistance selection technique; how it was run: as §1
Streptococcus pneumoniae [13] = assay: Antimicrobial activity against drug-resistant Streptococcus pneumoniae isolate 1635 after 49 passages by multi-step resistance selection technique
How it was run: (§3)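 Daily serial passage in subinhibitory drug levels in 1 ml cation-adjusted Mueller-Hinton broth with 5% lysed horse blood; fresh broth for tigecycline. Each day, 10 μl were taken from the tube one to two dilutions below the MIC whose turbidity matched the growth control, and used to set the next MIC. […] MIC by macrodilution.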

Streptococcus pneumoniae [14] = assay: Antimicrobial activity against drug-resistant Streptococcus pneumoniae isolate 3243 after 41 passages with clarithromycin measured after 10 antibiotic-free subculture by multi-step resistance selection technique
Streptococcus pneumoniae [15] = assay: Antimicrobial activity against drug-resistant Streptococcus pneumoniae isolate 1635 by NCCLS M7-A7 method
Streptococcus pneumoniae [16] = assay: Antimicrobial activity against drug-resistant Streptococcus pneumoniae isolate 1077 by NCCLS M7-A7 method
Streptococcus pneumoniae [17] = assay: Antimicrobial activity against drug-resistant Streptococcus pneumoniae isolate 3665 after 14 passages with Telithromycin measured after 10 antibiotic-free subculture by multi-step resistance selection technique
Streptococcus pneumoniae [18] = assay: Antimicrobial activity against drug-resistant Streptococcus pneumoniae isolate 2527 after 50 passages by multi-step resistance selection technique; how it was run: as §3
Streptococcus pneumoniae [19] = assay: Antimicrobial activity against drug-resistant Streptococcus pneumoniae isolate 3665 after 26 passages by multi-step resistance selection technique; how it was run: as §2
Streptococcus pneumoniae [20] = assay: Antimicrobial activity against drug-resistant Streptococcus pneumoniae isolate 3009 after 19 passages with moxifloxacin measured after 10 antibiotic-free subculture by multi-step resistance selection technique; how it was run: as §1
Streptococcus pneumoniae [21] = assay: Antimicrobial activity against drug-resistant Streptococcus pneumoniae isolate 3009 by NCCLS M7-A7 method
Streptococcus pneumoniae [22] = assay: Antimicrobial activity against drug-resistant Streptococcus pneumoniae isolate 3676 after 50 passages with moxifloxacin measured after 10 antibiotic-free subculture by multi-step resistance selection technique
Streptococcus pneumoniae [23] = assay: Antimicrobial activity against drug-resistant Streptococcus pneumoniae isolate 3413 after 50 passages by multi-step resistance selection technique
How it was run: (§4)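 Daily serial passage in subinhibitory drug levels in 1 ml cation-adjusted Mueller-Hinton broth with 5% lysed horse blood; fresh broth for tigecycline. Each day, 10 μl were taken from the tube one to two dilutions below the MIC whose turbidity matched the growth control, and used to set the next MIC. MIC by macrodilution.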

Streptococcus pneumoniae [24] = assay: Antimicrobial activity against drug-resistant Streptococcus pneumoniae isolate 1635 after 14 passages with clindamycin measured after 10 antibiotic-free subculture by multi-step resistance selection technique
Streptococcus pneumoniae [25] = assay: Antimicrobial activity against drug-resistant Streptococcus pneumoniae isolate 1077 after 50 passages by multi-step resistance selection technique; how it was run: as §4
Streptococcus pneumoniae [26] = assay: Antimicrobial activity against drug-resistant Streptococcus pneumoniae isolate 3009 after 21 passages with gemifloxacin measured after 10 antibiotic-free subculture by multi-step resistance selection technique; how it was run: as §1
Streptococcus pneumoniae [27] = assay: Antimicrobial activity against drug-resistant Streptococcus pneumoniae isolate 1635 after 49 passages with clarithromycin measured after 10 antibiotic-free subculture by multi-step resistance selection technique
Streptococcus pneumoniae [28] = assay: Antimicrobial activity against drug-resistant Streptococcus pneumoniae isolate 3243 after 41 passages by multi-step resistance selection technique; how it was run: as §3
Streptococcus pneumoniae [29] = assay: Antimicrobial activity against drug-resistant Streptococcus pneumoniae isolate 3665 after 26 passages with clarithromycin measured after 10 antibiotic-free subculture by multi-step resistance selection technique
Streptococcus pneumoniae [30] = assay: Antimicrobial activity against drug-resistant Streptococcus pneumoniae isolate 3413 by NCCLS M7-A7 method
Streptococcus pneumoniae [31] = assay: Antimicrobial activity against drug-resistant Streptococcus pneumoniae isolate 1077 after 29 passages with azithromycin measured after 10 antibiotic-free subculture by multi-step resistance selection technique; how it was run: as §1
Streptococcus pneumoniae [32] = assay: Antimicrobial activity against drug-resistant Streptococcus pneumoniae isolate 1077 after 15 passages with Telithromycin measured after 10 antibiotic-free subculture by multi-step resistance selection technique; how it was run: as §1
Streptococcus pneumoniae [33] = assay: Antimicrobial activity against drug-resistant Streptococcus pneumoniae isolate 1077 after 49 passages with clindamycin measured after 10 antibiotic-free subculture by multi-step resistance selection technique
Streptococcus pneumoniae [34] = assay: Antimicrobial activity against drug-resistant Streptococcus pneumoniae isolate 37 by NCCLS M7-A7 method
Streptococcus pneumoniae [35] = assay: Antimicrobial activity against drug-resistant Streptococcus pneumoniae isolate 2527 after 20 passages with azithromycin measured after 10 antibiotic-free subculture by multi-step resistance selection technique; how it was run: as §1
Streptococcus pneumoniae [36] = assay: Antimicrobial activity against drug-resistant Streptococcus pneumoniae isolate 3665 after 38 passages with moxifloxacin measured after 10 antibiotic-free subculture by multi-step resistance selection technique
Streptococcus pneumoniae [37] = assay: Antimicrobial activity against drug-resistant Streptococcus pneumoniae isolate 3274 after 50 passages by multi-step resistance selection technique; how it was run: as §4
Streptococcus pneumoniae [38] = assay: Antimicrobial activity against drug-resistant Streptococcus pneumoniae isolate 3676 after 14 passages with Telithromycin measured after 10 antibiotic-free subculture by multi-step resistance selection technique
Streptococcus pneumoniae [39] = assay: Antimicrobial activity against drug-resistant Streptococcus pneumoniae isolate 3009 after 25 passages by multi-step resistance selection technique; how it was run: as §3
Streptococcus pneumoniae [40] = assay: Antimicrobial activity against drug-resistant Streptococcus pneumoniae isolate 3413 after 30 passages with Telithromycin measured after 10 antibiotic-free subculture by multi-step resistance selection technique; how it was run: as §1
Streptococcus pneumoniae [41] = assay: Antimicrobial activity against drug-resistant Streptococcus pneumoniae isolate 24 after 14 passages with Telithromycin measured after 10 antibiotic-free subculture by multi-step resistance selection technique; how it was run: as §1
Streptococcus pneumoniae [42] = assay: Antimicrobial activity against drug-resistant Streptococcus pneumoniae isolate 3274 after 48 passages with Telithromycin measured after 10 antibiotic-free subculture by multi-step resistance selection technique; how it was run: as §1
Streptococcus pneumoniae [43] = assay: Antimicrobial activity against drug-resistant Streptococcus pneumoniae isolate 3274 by NCCLS M7-A7 method
Streptococcus pneumoniae [44] = assay: Antimicrobial activity against drug-resistant Streptococcus pneumoniae isolate 3243 after 29 passages with Telithromycin measured after 10 antibiotic-free subculture by multi-step resistance selection technique; how it was run: as §1
Streptococcus pneumoniae [45] = assay: Antimicrobial activity against drug-resistant Streptococcus pneumoniae isolate 24 by NCCLS M7-A7 method
Streptococcus pneumoniae [46] = assay: Antimicrobial activity against drug-resistant Streptococcus pneumoniae isolate 3676 by NCCLS M7-A7 method
Streptococcus pneumoniae [47] = assay: Antimicrobial activity against drug-resistant Streptococcus pneumoniae isolate 3665 by NCCLS M7-A7 method
Streptococcus pneumoniae [48] = assay: Antimicrobial activity against drug-resistant Streptococcus pneumoniae isolate 3243 after 33 passages with azithromycin measured after 10 antibiotic-free subculture by multi-step resistance selection technique; how it was run: as §1
Streptococcus pneumoniae [49] = assay: Antimicrobial activity against drug-resistant Streptococcus pneumoniae isolate 1076 by NCCLS M7-A7 method
Streptococcus pneumoniae [50] = assay: Antimicrobial activity against drug-resistant Streptococcus pneumoniae isolate 3243 after 20 passages with moxifloxacin measured after 10 antibiotic-free subculture by multi-step resistance selection technique; how it was run: as §1

CC[C@H]1OC(=O)[C@H](C)[C@@H](O[C@H]2C[C@@](C)(OC)[C@@H](O)[C@H](C)O2)[C@H](C)[C@@H](O[C@@H]2O[C@H](C)C[C@H](N(C)C)[C@H]2O)[C@](C)(OC)C[C@@H](C)C(=O)[C@H](C)[C@@H](O)[C@]1(C)O [CLARITHROMYCIN]
MIC (Streptococcus pneumoniae [1]): > 64 µg/mL
MIC (Streptococcus pneumoniae [2]): > 64 µg/mL
MIC (Streptococcus pneumoniae [3]): 64 µg/mL (≈ 85.6 µM)
MIC (Streptococcus pneumoniae [4]): > 64 µg/mL
MIC (Streptococcus pneumoniae [5]): 8 µg/mL (≈ 10.7 µM)
MIC (Streptococcus pneumoniae [6]): 0.016 µg/mL (≈ 0.0214 µM)
MIC (Streptococcus pneumoniae [7]): > 64 µg/mL
MIC (Streptococcus pneumoniae [8]): 0.008 µg/mL (≈ 0.0107 µM)
MIC (Streptococcus pneumoniae [9]): 0.016 µg/mL (≈ 0.0214 µM)
MIC (Streptococcus pneumoniae [10]): 32 µg/mL (≈ 42.8 µM)
MIC (Streptococcus pneumoniae [11]): 16 µg/mL (≈ 21.4 µM)
MIC (Streptococcus pneumoniae [12]): > 64 µg/mL
MIC (Streptococcus pneumoniae [13]): > 64 µg/mL
MIC (Streptococcus pneumoniae [14]): 0.25 µg/mL (≈ 0.334 µM)
MIC (Streptococcus pneumoniae [15]): 0.5 µg/mL (≈ 0.668 µM)
MIC (Streptococcus pneumoniae [16]): 0.016 µg/mL (≈ 0.0214 µM)
MIC (Streptococcus pneumoniae [17]): 2 µg/mL (≈ 2.67 µM)
MIC (Streptococcus pneumoniae [18]): 0.016 µg/mL (≈ 0.0214 µM)
MIC (Streptococcus pneumoniae [19]): 16 µg/mL (≈ 21.4 µM)
MIC (Streptococcus pneumoniae [20]): 8 µg/mL (≈ 10.7 µM)
MIC (Streptococcus pneumoniae [21]): 16 µg/mL (≈ 21.4 µM)
MIC (Streptococcus pneumoniae [22]): 4 µg/mL (≈ 5.35 µM)
MIC (Streptococcus pneumoniae [23]): 8 µg/mL (≈ 10.7 µM)
MIC (Streptococcus pneumoniae [24]): 0.5 µg/mL (≈ 0.668 µM)
MIC (Streptococcus pneumoniae [25]): 0.008 µg/mL (≈ 0.0107 µM)
MIC (Streptococcus pneumoniae [26]): 16 µg/mL (≈ 21.4 µM)
MIC (Streptococcus pneumoniae [27]): > 64 µg/mL
MIC (Streptococcus pneumoniae [28]): 0.25 µg/mL (≈ 0.334 µM)
MIC (Streptococcus pneumoniae [29]): 8 µg/mL (≈ 10.7 µM)
MIC (Streptococcus pneumoniae [30]): 8 µg/mL (≈ 10.7 µM)
MIC (Streptococcus pneumoniae [31]): > 64 µg/mL
MIC (Streptococcus pneumoniae [32]): > 64 µg/mL
MIC (Streptococcus pneumoniae [33]): > 64 µg/mL
MIC (Streptococcus pneumoniae [34]): > 64 µg/mL
MIC (Streptococcus pneumoniae [35]): 16 µg/mL (≈ 21.4 µM)
MIC (Streptococcus pneumoniae [36]): 2 µg/mL (≈ 2.67 µM)
MIC (Streptococcus pneumoniae [37]): 0.03 µg/mL (≈ 0.0401 µM)
MIC (Streptococcus pneumoniae [38]): 2 µg/mL (≈ 2.67 µM)
MIC (Streptococcus pneumoniae [39]): > 64 µg/mL
MIC (Streptococcus pneumoniae [40]): 16 µg/mL (≈ 21.4 µM)
MIC (Streptococcus pneumoniae [41]): > 64 µg/mL
MIC (Streptococcus pneumoniae [42]): 1 µg/mL (≈ 1.34 µM)
MIC (Streptococcus pneumoniae [43]): 0.008 µg/mL (≈ 0.0107 µM)
MIC (Streptococcus pneumoniae [44]): > 64 µg/mL
MIC (Streptococcus pneumoniae [45]): > 64 µg/mL
MIC (Streptococcus pneumoniae [46]): 4 µg/mL (≈ 5.35 µM)
MIC (Streptococcus pneumoniae [47]): 2 µg/mL (≈ 2.67 µM)
MIC (Streptococcus pneumoniae [48]): 0.5 µg/mL (≈ 0.668 µM)
MIC (Streptococcus pneumoniae [49]): > 64 µg/mL
MIC (Streptococcus pneumoniae [50]): 0.004 µg/mL (≈ 0.00535 µM)
